Assay results pooled from the literature.

Compound | assay | test system | setting | measurement | value
NC(=S)NN=Cc1ncccc1N | – | human, plasma | oral, 100 mg | half-life | 1.5 h
Cc1c(C(=O)O)ccc2c3n(nc12)[C@@H]1[C@H](C3)N(CC2CC2)[C@@]2(C(=O)Nc3cc(Cl)ccc32)[C@H]1c1cccc(Cl)c1F | – | female mouse, plasma | intravenous | Vd | 0.44 L/kg
Cc1ccc(C(=O)Nc2ccc(CN3CCN(C)CC3)c(C(F)(F)F)c2)cc1C#Cc1cnc2[nH]ncc2c1 | – | human, plasma | oral, 20 mg, healthy volunteers | half-life | 33.2 h
COc1ccc([C@@H](O)c2cc(-c3ncnc4cc(N5CCOCC5)ccc34)c(F)cc2Cl)nn1 | – | human, plasma | oral, 400 mg, single dose, patients | half-life | 3.51 h
CC(C)n1c(Nc2cccnc2)nc2cnc(Nc3ccc(N4CCN(C)CC4)cc3)nc21 | – | male human, plasma | oral, 100 mg, single dose | half-life | 35.4 h
Cn1cc(Nc2nc(N)nc(-c3cccc(-n4ccc5cc(C6CC6)cc(F)c5c4=O)c3CO)n2)cn1 | – | human, plasma | oral, 300 mg, single dose, fasted, healthy volunteers | half-life | 9.7 h
CNC(=O)n1ccc2cc(Oc3ccnc(NC(=O)c4ccc(C5CCN(CCO)CC5)cc4)c3)c(OCCOC)cc21 | – | human, plasma | oral, 35 mg, single dose, healthy volunteers | half-life | 21 h
N#C[C@@]12C[C@@H]1[C@@H](n1cnc3c(N[C@@H](C4CCC4)C4CC4)nc(I)nc31)[C@H](O)[C@@H]2O | chemical stability | simulated intestinal fluid | 2 h | compound remaining | 97.8%
O=[N+]([O-])c1ccc(-c2ccc(O)cc2)c2cccnc12 | – | male CD-1 mouse, plasma | oral, 5 mg/kg | Vd/F | 157 L/kg
NS(=O)(=O)OC[C@@H]1C[C@@H](n2ccc3c(N[C@H]4CCc5ccccc54)ncnc32)C[C@@H]1O | – | human, plasma | intravenous, 35 mg/m², patients | half-life | 5.1 h
